Test results reported in ChEMBL document CHEMBL4190223, “Natural Products Discovered in a High-Throughput Screen Identified as Inhibitors of RGS17 and as Cytostatic and Cytotoxic Agents for Lung and Prostate Cancer Cell Lines” (J Nat Prod, 2017).
Activity calls are given as the source filed them. The calls are words filed in the database; no cut-off is given here.

How the values were obtained:
[1] = test system: HEK293; assay: Inhibition of Galphao interaction with GFP-fused RGS17 (unknown origin) deltaN mutant expressed in HEK293 cells assessed as increase in RGS17 deltaN mutant localization at cytoplasm at 100 uM up to 30 mins by confocal microscopic analysis; assay type: cell-based; conditions: Homo sapiens
Method in brief: (§1)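 HEK293T cells plated at 25 000 per well on poly-D-lysine glass and kept overnight at 37 °C, 5% CO2. Next day cotransfected with hGαo (pcDNA3.1) and GFP-RGS17 N (Lipofectamine 2000). After 24 h, cells moved to serum-free, phenol-red-free DMEM and given compound (final 0.07–0.8% DMSO). Live confocal imaging; ImageJ cross-sectional intensity analysis, each T=final image normalised to the T=0 maximum.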

[2] = test system: HEK293; assay: Induction of morphological changes in HEK293 cells assessed as cell shrinkage at 100 uM measured over 30 mins; assay type: cell-based; conditions: human, hek293, 0.5 h
[3] = test system: HEK293; assay: Inhibition of Galphao interaction with GFP-fused RGS17 (unknown origin) deltaN mutant expressed in HEK293 cells assessed as disruption of RGS17 localization at cell membranes at 100 uM up to 30 mins by confocal microscopic analysis; assay type: cell-based; conditions: Homo sapiens; method in brief: as §1
[4] = target: T1, Regulator of G-protein signaling 17 (Homo sapiens) (UniProt Q9UGC6); assay: (§2) Inhibition of wild type GST-tagged RGS17 (unknown origin) interaction with biotinylated Galphao after 30 mins in presence of AMF and GDP by AlphaScreen assay
T1 sequence (whole entry): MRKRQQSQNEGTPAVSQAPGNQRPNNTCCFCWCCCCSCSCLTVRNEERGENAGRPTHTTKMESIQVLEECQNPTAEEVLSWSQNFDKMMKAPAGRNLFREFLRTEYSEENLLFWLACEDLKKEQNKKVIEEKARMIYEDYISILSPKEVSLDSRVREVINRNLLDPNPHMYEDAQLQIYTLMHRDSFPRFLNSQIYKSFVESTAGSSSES
Method in brief: (§3)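 AlphaScreen assay: RGS17 (WT or C117A) on anti-GST beads, 10 nM final, preincubated 30 min with compound (half-log series, 100 μM to 1 nM final). Gαo-biotin on streptavidin beads then added with AMF and GDP, 10 nM final. Negative controls lacked AMF. Data n = 3, run at least in duplicate.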

[5] = target: T2, Regulator of G-protein signaling 17 (Homo sapiens, UniProt Q9UGC6); assay: as §2; method in brief: as §3
T2 sequence (Q9UGC6 whole entry): T1 sequence (whole entry)

[6] = test system: PC-3; assay: Growth inhibition of E-cadherin expressing human PC3 cells after 1 hr by sulforhodamine B assay; assay type: functional, cell-based
[7] = test system: HEK293; assay: Inhibition of Galpha0 interaction with GFP-fused RGS17 (unknown origin) deltaN mutant expressed in HEK293 cells assessed as increase in RGS17 deltaN mutant localization at cytoplasm at 100 uM up to 5 mins by confocal microscopic analysis; assay type: cell-based; conditions: Homo sapiens
Method in brief: (§4)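 HEK293T cells plated at 25 000/well on poly-D-lysine glass-bottom wells and co-transfected (Lipofectamine 2000) with hGαo and N-terminal GFP-fused RGS17 ΔN. After 24 h, switched to serum-free, phenol-red-free DMEM and compound added (0.07–0.8% DMSO final). Imaged by confocal microscopy; cross-sectional fluorescence profiles at T=0 and T=final, each pair normalised to the highest T=0 intensity.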

[8] = Thiol reactivity of the compound assessed as cysteine adduct formation at 100 uM after 4 hrs in presence of N-Acetylcysteine by Ellman's method; assay type: physicochemical
Method in brief: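 Ellman assay: N-acetylcysteine (100 μM) incubated with compound (100 μM, 1:1) for 4 h at 37 °C. DTNB (1 mM) then added and absorbance read at 412 nm against N-acetylcysteine alone; N-ethylmaleimide as thiol-reactive control; n = 3.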

[9] = target: T1, Regulator of G-protein signaling 17 (Homo sapiens); assay: Binding affinity to RGS17 (unknown origin) assessed as covalent adduct formation at 100 uM after 72 hrs by ESI-MS analysis
Method in brief: (§5)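 RGS17 N (1ZV4 construct, 20 μM) in 25 mM HEPES, 100 mM NaCl, 5% DMSO, pH 8, incubated with or without 100 μM compound at 4 °C for 72 h. Then dialysed twice against 25 mM NH4HCO3 at 4 °C for 24 h to strip noncovalent ligand, followed by ESI-TOF mass analysis for adducted species.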

[10] = test system: HEK293; assay: Inhibition of Galphao interaction with GFP-fused RGS17 (unknown origin) deltaN mutant expressed in HEK293 cells assessed as increase in RGS17 deltaN mutant localization at cytoplasm at 10 uM up to 20 mins by confocal microscopic analysis; assay type: cell-based; conditions: Homo sapiens; method in brief: as §4
[11] = target: T1, Regulator of G-protein signaling 17 (Homo sapiens); assay: Inhibition of RGS17 (unknown origin)-mediated CREB phosphorylation
[12] = target: T1, Regulator of G-protein signaling 17 (Homo sapiens); assay: Binding affinity to RGS17 (unknown origin) assessed as change in chemical shift perturbations by NMR spectroscopic analysis
[13] = test system: PC-3; assay: Growth inhibition of E-cadherin expressing human PC3 cells transfected with RGS17 at 31.6 to 56.2 uM after 1 hr by sulforhodamine B assay; assay type: functional, cell-based
[14] = test system: A549; assay: Growth inhibition of human A549 cells measured every 2 hrs over 6 days by live cell imaging based method; assay type: functional
Method in brief: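 A549 cells harvested by trypsin, plated at 1000 cells/well in 24-well plates, left overnight to attach, then treated in triplicate with compound or matched DMSO (≤0.2% final). Confluence imaged live every 2 h over 6 days. Change in confluence relative to DMSO plotted against concentration. IC50 taken from a linear regression of each curve at 0.5 relative growth.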

[15] = target: T1, Regulator of G-protein signaling 17 (Homo sapiens); assay: Binding affinity to RGS17 (unknown origin) assessed as change in melting temperature by differential scanning fluorimetry
[16] = test system: HEK293; assay: Induction of morphological changes in HEK293 cells assessed as cell shrinkage at 100 uM; assay type: cell-based; conditions: human, hek293, 100 µM
[17] = test system: HEK293; assay: Inhibition of Galphao interaction with GFP-fused RGS17 (unknown origin) deltaN mutant expressed in HEK293 cells assessed as increase in RGS17 deltaN mutant localization at cytoplasm at 10 uM up to 5 mins by confocal microscopic analysis; assay type: cell-based; conditions: Homo sapiens; method in brief: as §4
[18] = target: T1, Regulator of G-protein signaling 17 (Homo sapiens); assay: Binding affinity to RGS17 (unknown origin) assessed as molecular weight of covalent adduct at 100 uM after 72 hrs by ESI-MS analysis (reference value: 16232 Da); method in brief: as §5
[19] = target: Regulator of G-protein signaling 17 (Homo sapiens, UniProt Q9UGC6, C117A); assay: Inhibition of RGS17 (unknown origin) C117A mutant interaction with biotinylated Galphao after 30 mins in presence of AMF and GDP by AlphaScreen assay; method in brief: as §3
[20] = Solubility of the compound in aqueous buffer solution; assay type: physicochemical
[21] = species on record: Homo sapiens; assay: Growth inhibition of human TEM4-18 cells after 1 hr by sulforhodamine B assay; assay type: functional
[22] = test system: HEK293; assay: Induction of morphological changes in HEK293 cells assessed as plasma membrane blebbing at 100 uM; assay type: cell-based; conditions: human, hek293, 100 µM
[23] = test system: RWPE-1; assay: Growth inhibition of human RWPE1 cells at 31.6 to 56.2 uM after 1 hr by sulforhodamine B assay; assay type: cell-based; conditions: rwpe-1, 1 h
[24] = target: T2, Regulator of G-protein signaling 17; assay: Inhibition of RGS17 (unknown origin) GAP activity in presence of GTP by malachite green dye based assay
[25] = target: Guanine nucleotide-binding protein G(o) subunit alpha (Homo sapiens) (UniProt P09471); assay: Binding affinity to Galphao (unknown origin) assessed as change in melting temperature by differential scanning fluorimetry
[26] = test system: A549; assay: Growth inhibition of human A549 cells up to 1 uM measured every 2 hrs over 6 days by live cell imaging based method; assay type: functional
Method in brief: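 A549 cells trypsinised, counted and seeded at 1000 per well in 24-well plates, then allowed to attach overnight. Treated in triplicate up to 1 μM compound (≤0.2% DMSO, matched DMSO control). Confluence imaged every 2 h for 6 days by live-cell imaging. Confluence change relative to DMSO plotted against concentration; IC50 from linear regression at 0.5 relative growth.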

[27] = test system: HEK293; assay: Inhibition of Galphao interaction with GFP-fused RGS17 (unknown origin) deltaN mutant expressed in HEK293 cells assessed as increase in RGS17 deltaN mutant localization at cytoplasm at 100 uM up to 20 mins by confocal microscopic analysis; assay type: cell-based; conditions: Homo sapiens; method in brief: as §1
[28] = test system: HEK293; assay: Inhibition of Galphao interaction with GFP-fused RGS17 (unknown origin) deltaN mutant expressed in HEK293 cells assessed as increase in RGS17 deltaN mutant localization at cytoplasm at 10 uM up to 30 mins by confocal microscopic analysis; assay type: cell-based; conditions: Homo sapiens; method in brief: as §1
[29] = target: T1, Regulator of G-protein signaling 17 (Homo sapiens); assay: Inhibition of Galphao interaction with GFP-fused full length RGS17 (unknown origin) expressed in HEK293 cells assessed as disruption of RGS17 localization at cell membranes at 100 uM after 10 mins by confocal microscopic analysis; assay type: cell-based
Method in brief: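 HEK293T cells co-transfected with hGαo and N-terminal GFP-fused full-length RGS17, then treated with 100 μM compound in serum-free, phenol-red-free DMEM. RGS17 membrane localisation followed by confocal imaging at 0 and 10 min.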

Chain of Regulator of G-protein signaling 17 (Homo sapiens, UniProt Q9UGC6, C117A) (Q9UGC6 whole entry C117A): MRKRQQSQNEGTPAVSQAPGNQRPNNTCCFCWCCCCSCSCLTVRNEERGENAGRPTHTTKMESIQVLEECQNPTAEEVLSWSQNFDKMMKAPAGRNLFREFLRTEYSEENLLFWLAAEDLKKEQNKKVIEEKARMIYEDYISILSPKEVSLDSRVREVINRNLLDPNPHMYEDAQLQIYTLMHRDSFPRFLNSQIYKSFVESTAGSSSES
Chain of Guanine nucleotide-binding protein G(o) subunit alpha (Homo sapiens) (P09471 2-354 limits assumed): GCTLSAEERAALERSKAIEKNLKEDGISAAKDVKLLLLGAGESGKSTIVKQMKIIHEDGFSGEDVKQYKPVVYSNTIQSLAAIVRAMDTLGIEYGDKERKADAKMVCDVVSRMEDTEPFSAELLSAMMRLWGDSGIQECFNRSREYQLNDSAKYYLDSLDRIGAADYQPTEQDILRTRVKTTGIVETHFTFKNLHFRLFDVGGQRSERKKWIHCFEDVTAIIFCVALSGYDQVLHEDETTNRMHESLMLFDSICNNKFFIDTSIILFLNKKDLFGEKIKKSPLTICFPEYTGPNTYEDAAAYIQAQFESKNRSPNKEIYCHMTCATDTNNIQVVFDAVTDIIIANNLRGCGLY

SMILES | inhibition [4] | IC50 [5] [µM] | growth inhibition (GI) [6] | inhibition [7] | Activity [8] | Activity [9] | inhibition [11] | Activity [12] | growth inhibition (GI) [13] | IC50 [14] [µM] | Activity [15] | Activity [16] | inhibition [17] | Activity [18] [Da] | IC50 [19] [µM] | growth inhibition (GI) [21] | Activity [22] | growth inhibition (GI) [23] | IC50 [24] [µM] | inhibition [28] | other results
Cc1ccc(-n2sc(=O)n(Cc3ccc(F)cc3)c2=O)cc1 |  |  |  |  |  |  |  |  |  |  |  |  |  |  |  |  |  |  |  |  | inhibition [1]: inactive; Activity [2]: Toxic; inhibition [3]: inactive
CC1=C(O)C(=O)C=C2C1=CC=C1[C@@]2(C)CC[C@@]2(C)[C@@H]3C[C@](C)(C(=O)O)CC[C@]3(C)CC[C@]12C [CELASTROL] | Dose-dependent effect | 10.5 | Dose-dependent effect | Active | Not Active | Active | inactive | inactive | inactive | 0.69 | inactive | Non-Toxic | Active | 16200 | > 100 | Dose-dependent effect | Non-Toxic | Toxic |  |  | inhibition [10]: Active; solubility [20]: Insoluble
CC(C)=CCC[C@]1(C)C=Cc2c(O)c3c(c(CC=C(C)C)c2O1)O[C@]12C(=C[C@@H]4C[C@H]1C(C)(C)O[C@@]2(C/C=C(/C)C(=O)O)C4=O)C3=O [GAMBOGIC ACID] |  |  |  |  |  |  |  |  |  |  |  |  |  |  |  |  |  |  | 10 |  | Activity [25]: Active
O=c1c(-c2cc(O)c(O)c(O)c2)coc2cc(O)c(O)c(O)c12 [IRIGENOL] | Dose-dependent effect | 47.2 |  |  | Active | inactive |  | inactive |  |  | inactive | Non-Toxic |  | 16200 | 81.8 |  | Non-Toxic |  | 35 | Active | growth inhibition (GI) [26]: inactive; inhibition [27]: Active
C[n+]1cc2c3c(ccc2c2ccc4cc5c(cc4c21)OCO5)OCO3 [SANGUINARIUM] | Dose-dependent effect | 72.8 | Dose-dependent effect | Active | Active | inactive | inactive | inactive | inactive | 0.61 | inactive | Non-Toxic | Active | 16200 | > 100 | Dose-dependent effect | Non-Toxic | Toxic | 12 | Active | inhibition [29]: inactive
